# Neddyl block: cullin neddylation inhibition. P61081+Q13564. TR-FRET cullin neddylation, biochemical. AID 651699. inhibition, % at 25 µM. 0.58% of 360,000 active; in the data active = inhibition above about 36%
# HNF4A DNA FP: change in binding of human HNF4 alpha to DNA; P41235; HNF4a-FITC DNA binding, fluorescence polarization, 1 h; activity change, % at 10 µM; 0.3% of 360,000 active; in the data active = activity change above about 30%, passing the limit was not always enough
# Rpn11 block: Rpn11 (human) deubiquitinase inhibition | O00487 | human 26S proteasome, Ub4-pepOG fluorescence polarization; 20S core pre-blocked with epoxomicin | inhibition, % at 20 µM | 0.59% of 360,000 active | AID 588493;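 active = inhibition at 20 µM, scaled to each plate's controls, above about 33%, limit read from the data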
# PREPL inhibitor: inhibitors of human prolyl oligopeptidase-like enzyme PREPL; Q4J6C6; recombinant PREPL, fluorescence polarization activity-based probe; inhibition, % at 5.96 µM; 0.68% of 320,000 active; AID 2751; in the data active = inhibition above about 43%;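 note: 0% = enzyme with DMSO and 100% = wells lacking enzyme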
# Target sequence (Q4J6C6 whole entry, looked up): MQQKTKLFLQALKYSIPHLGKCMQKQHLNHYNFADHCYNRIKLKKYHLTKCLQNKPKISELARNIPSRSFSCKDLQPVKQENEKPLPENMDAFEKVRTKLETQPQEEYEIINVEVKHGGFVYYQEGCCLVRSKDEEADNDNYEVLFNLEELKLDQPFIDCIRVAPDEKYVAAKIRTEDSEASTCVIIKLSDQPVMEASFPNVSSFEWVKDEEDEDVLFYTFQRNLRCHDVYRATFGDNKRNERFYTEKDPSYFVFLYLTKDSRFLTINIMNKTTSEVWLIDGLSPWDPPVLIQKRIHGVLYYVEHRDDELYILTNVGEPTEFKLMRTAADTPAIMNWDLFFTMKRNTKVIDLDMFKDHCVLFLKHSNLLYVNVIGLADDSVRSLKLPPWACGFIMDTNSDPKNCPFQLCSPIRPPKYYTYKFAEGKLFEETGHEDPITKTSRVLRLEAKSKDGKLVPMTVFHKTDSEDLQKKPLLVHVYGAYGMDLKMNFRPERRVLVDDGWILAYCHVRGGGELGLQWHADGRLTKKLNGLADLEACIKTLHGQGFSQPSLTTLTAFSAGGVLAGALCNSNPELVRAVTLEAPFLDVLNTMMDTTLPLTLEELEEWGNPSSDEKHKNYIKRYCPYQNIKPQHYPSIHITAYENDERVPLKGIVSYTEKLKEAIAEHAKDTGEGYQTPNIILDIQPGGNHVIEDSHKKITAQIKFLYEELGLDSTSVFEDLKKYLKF
# CSN inh: blocks human CSN-mediated cullin deneddylation | 0.38% of 360,000 active | Q92905 | AID 651999 | Purified CSN, SCF-Nedd8-OG deneddylation, fluorescence polarization | inhibition, % at 12.5 µM;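 active = pattern-corrected inhibition above about 35%, with an unprinted fluorescence ratio check between 0.5 and 1.5, limit read from the data, passing the limit was not always enough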;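 note: 0% = enzyme with substrate and 100% = substrate without enzyme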
#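 test system = HEK293T-derived human Csn5 enzyme | amount = 0.24 nM Csn5 enzyme, final concentration | medium = Tris/NaCl/DTT buffer, pH 7.5 | schedule = 90 min reaction at room temperature | signal = FP | evaluation = inhibition of Csn5 cleavage, % | compound dosing = single dose of 12.5 µM compound with 0.25% DMSO | probe or stimulus = 10 nM SCFSkp2-Nedd8OG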
# Tb MetRS inh: blocks T. brucei methionyl-tRNA synthetase activity. purified T. brucei MetRS, ATP depletion, Kinase-Glo luminescence. inhibition, % at 11.9 µM. 0.4% of 360,000 active;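 active = inhibition above a per-plate cutoff of the control wells' mean inhibition plus 3 SD, cut at about 5.5% in these data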;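 note: 0% = DMSO wells median and 100% = median of wells with control inhibitor compound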
#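 Dosing: 11.9 µM single point; system: parasite MetRS enzyme; technique: luminescence of leftover ATP; times: 15 min enzyme-compound preincubation, 2 h reaction, 10 min detection, 25 °C; replicates: each compound tested once; read-out basis: percent inhibition relative to median high and low control wells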
# Numbers without * were called inactive; i = inactive; · = no result given; + = active, no number. A selection: hits, their analogues and other compounds. The true share with any hit is near 2.4%.
SMILES,Neddyl block,HNF4A DNA FP,Rpn11 block,PREPL inhibitor,CSN inh,Tb MetRS inh
C/C(=N\NC(=S)NCC(C)(C)C)c1cc(F)cc(F)c1O,45*,-2,-4,-2,-5,-2
CC(C)c1ccc2[nH]c3nc(SCC(=O)NC4CC4)nnc3c2c1,12,6,3,-7,2,-1
CCOC(=O)C(=Cc1ccc(-c2ccsc2C(=O)OC)o1)C(=O)OCC,·,5,7,-10,118*,0
COc1cc2ccccc2cc1C(=O)OCC(=O)N(C)c1c(N)n(Cc2ccccc2)c(=O)[nH]c1=O,49*,1,6,-4,-5,0
CC(C)(C)N1C(=O)Cc2c1nc(N)c1c(N)nc(N3CCCCC3CO)c(C#N)c21 (centres undefined),22,6,12,39,53*,0
C[C@H](CO)N1C[C@H](C)[C@@H](CN(C)CC2CC2)Oc2c(NC(=O)Cc3ccccc3)cccc2C1=O,-34,0,1,21,1,0
Cc1nc2nc(C)n(CCN3CCOCC3)c(=O)c2c(-c2cccc([N+](=O)[O-])c2)c1C(=O)CCCCCCCCCCN1CCC(c2ccccc2)(c2ccccc2)CC1,-9,-54,8,·,6,-1
O=C(NC(=S)Nc1ccc(-c2ccc(CO)o2)cc1)c1cccs1,3,14,34,-5,40*,1
Cc1occc(=O)c1OC(=O)Nc1ccc(Cl)c(Cl)c1,8,5,42*,-5,-13,-1
C=CCNc1nc2cc(-c3cccc(Cl)c3)sc2c(=O)n1C,-114,2,0,·,0,0
O=C(N/N=C/c1c(O)n(-c2ccc(Cl)cn2)c(=O)c2ccccc12)c1ccncc1,-20,72*,·,6,21,0
C[C@H](NC(=O)C1CCN(S(=O)(=O)c2ccccc2)CC1)C(=O)NCc1ccncc1,-9,0,-1,·,2,0
O=c1[nH]c2cc3c(cc2cc1C(c1nnnn1C1CCCCC1)N1CCSCC1)OCCO3 (centres undefined),20,4,35,4,37*,0
Cc1cccc(NS(=O)(=O)c2ccc(C)c(C(=O)NNC(=O)c3csc(N4CCOCC4)n3)c2)c1,-18,0,2,·,3,0
COc1ccc2c(c1)C(=O)O[C@@H](c1ccccc1)C[C@@H](O)C(=O)CC2,2,2,·,·,87*,0
Cc1ccc(NC(=O)N2CCc3ccccc3C2)c(C)c1,7,0,4,-2,-2,0
CCOc1cc(/C=C2/C(=N)N3C(=NC2=O)SN=C3S(=O)(=O)C(C)C)ccc1OC(=O)c1ccco1,-85,39*,·,36,28,0
N#C/C(=C\c1ccc(N2CCOCC2)o1)c1ccccc1,6,78*,·,19,8,0
COc1cc2c(C)nc3c(c(C)nn3-c3ccccc3)c2cc1OC,-259,-3,-4,2,1,1
COc1cccc(-c2cnc(C(O)c3ccccc3)[nH]2)c1 (centres undefined),23,1,-4,·,-1,0
Cc1ccc(C)c(NC(=O)C(OC(=O)c2ccc(NC(=O)CC#N)cc2)c2ccccc2)c1 (centres undefined),9,10,34,8,6,0
CCOc1ccc(C(=O)c2ccccc2C(=O)O)cc1OCC,6,0,6,-10,57*,-1
COc1ccc(-c2cc(C(F)(F)F)nc(S(=O)(=O)CCCC(=O)Nc3cccnc3Cl)n2)cc1OC,·,1,-6,·,0,0
COc1ccc(CNC(=O)C2CCN(S(=O)(=O)N3CCCCC3)CC2)c(OC)c1,-3,-1,1,15,3,0
Cc1ccc2nc3sc(C(=O)N4CCCc5ccccc54)c(N)c3cc2c1,-123,39*,·,18,0,0
SMILES,Neddyl block,HNF4A DNA FP,Rpn11 block,PREPL inhibitor,CSN inh,Tb MetRS inh
Cc1ccc(C(=O)NC(=S)c2c(C)cc3ccccn23)cc1,-120,2,6,·,3,0
CN(C)S(=O)(=O)c1ccc(C(=O)NCc2cccs2)cc1,6,-1,-4,10,-7,0
Nc1nc(SCc2ccc(Cl)cc2Cl)c2ncn(C3OC(CO)C(O)C3O)c2n1 (centres undefined),3,12,-2,·,2,1
COCCCn1c(=O)/c(=C\c2ccc(OC(F)F)c(OC)c2)s/c1=C(/C#N)C(=O)NCCOC,39,74*,·,6,57*,-1
COc1cc(C2NC(=O)NC(C)=C2C(=O)OC(C)C)ccc1OC(=O)c1ccco1 (centres undefined),-4,3,2,79*,4,0
COc1ccc(C(=O)NC(NC(=O)c2ccc(OC)c(OC)c2)c2ccccc2F)cc1OC,-4,45*,-8,1,2,-1
CN1CCC(N2CCN(C3CN(C4CCCC4)S(=O)(=O)C3)CC2)CC1 (centres undefined),-12,3,0,·,144*,-1
Cc1ccc2nc(-c3cccc(Br)c3)c(Cc3ccccc3)n2c1,17,11,40,·,-1,0
O=C(Cc1ccc([N+](=O)[O-])cc1)NC(C(=O)O)C(O)c1cccc([N+](=O)[O-])c1 (centres undefined),-12,2,-1,-10,-2,-1
Cc1ccc(N(C(=O)c2snc(C(N)=O)c2N)C(CC(C)C)C(=O)NC2CCCC2)cc1 (centres undefined),32,-2,10,4,110*,0
Cc1ccc2nc(N3C(=O)C(O)=C(C(=O)c4cc5ccccc5o4)C3c3cccs3)sc2c1 (centres undefined),14,10,56*,43,8,0
C[C@H](CO)N1C[C@H](C)[C@@H](CN(C)Cc2ccccn2)Oc2ncc(Br)cc2C1=O,4,-3,-3,·,0,0
CC(=O)C1=C(C)NC(SCC(=O)c2cc(Cl)ccc2Cl)=C(C#N)C1c1ccco1 (centres undefined),31,10,47*,4,8,-2
Cc1cc(/C=C2\C(=N)N3N=C(S(C)(=O)=O)SC3=NC2=O)c(C)n1Cc1ccccc1,51*,-1,2,4,2,-1
COC(=O)c1c(-c2ccc(C)cc2)csc1NC(=O)c1c(-c2ccccc2)noc1C,·,·,·,6,·,·
CCOC(=O)c1cc(OC)c2cccc(CN3CCC(C)(C(=O)NCCOC)C3)c2c1 (centres undefined),50*,-26,-60,·,-11,0
CCCCNC(=O)N1CCC(CCC(=O)N(C)Cc2ccccc2)CC1,11,-1,-1,-2,-2,0
Cc1cc(=O)oc2cc(OCC(=O)N3CCCC3)c(Cl)cc12,60*,1,2,3,0,0
COCCN1C(=O)/C(=C2/C(=O)N(CC(=O)Nc3ccccc3Cl)c3ccccc32)SC1=S,-3,5,2,-4,4,-1
Nc1ccc2c(c1)C(=O)c1ccccc1-2,-21,-2,-2,6,11,0
O=C(O)Cc1sc(Nc2ccccc2)nc1-c1ccc(Cl)cc1,-4,1,8,28,-5,0
